Among the data in ChEMBL document CHEMBL1122441, “Structure-activity relationships of synthetic antibiotic analogues of anisomycin” (1983) are Concentration, Inhibitory zone and MIC values, retold here.

For experiment [1], the system named is Trichomonas vaginalis. The experiment in a line: Antiprotozoal activity measured as the conc for >95% inhibition of Trichomonas vaginalis. Format: functional, organism-based. In short, it runs like this: (§1)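 Protozoa grown 48 h (T. vaginalis in TYM 721, T. foetus in TYM 359, E. histolytica J 190 in modified Boeck Drbohlav medium, 37 °C) and pooled; 0.6 × 10^6 organisms into 10-mL tubes with drug 32 to 0.06 µg/mL, 48 h; inhibition scored microscopically against untreated controls as 100, >95, 95-25 or <25%.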

For experiment [2], the system named is Trichomonas vaginalis. The experiment in a line: Antiprotozoal activity measured as the conc for 100% inhibition of Trichomonas vaginalis. Format: functional, organism-based. In a few lines: as §1
Experiment [3] has as its system Tritrichomonas suis. The experiment in a line: Antiprotozoal activity measured as the conc for 95-[…]% inhibition of Trichomonas foetus. Format: functional, organism-based.
In experiment [4] the test system is Entamoeba histolytica. The experiment in a line: Antiprotozoal activity measured as the conc for >95% inhibition of Entamoeba histolytica. Format: functional, organism-based. In short, it runs like this: (§2)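 E. histolytica (J 190) grown 48 h at 37 °C in modified Boeck Drbohlav medium, pooled; 0.6 × 10^6 organisms inoculated into 10 mL medium with drug at 32 to 0.06 µg/mL, incubated 48 h.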

In experiment [5] the test system is Tritrichomonas suis. The experiment in a line: Antiprotozoal activity measured as the conc for >95% inhibition of Trichomonas foetus. Format: functional, organism-based. In short, it runs like this: as §1
Experiment [6] concerns Tritrichomonas suis. The experiment in a line: Antiprotozoal activity measured as the conc for 100% inhibition of Trichomonas foetus. Format: functional, organism-based. In short, it runs like this:
as §1

For experiment [7], the system named is Candida albicans. Put plainly: Antifungal activity against Candida albicans, activity expressed as […] inhibitory zone (mm, diameter); QA is questionable activity. Format: functional, organism-based. In a few lines:
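Agar diffusion on Sabouraud's dextrose agar seeded with 24-h yeast culture at 1:100 in agar; paper disks loaded with 0.05 mg drug (stock 1 mg/mL in Me2SO-EtOH 1:9). Incubated at 37 °C for 48 h; inhibition zone diameter measured in mm.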

In experiment [8] the test system is Trichomonas vaginalis. The experiment in a line: Antiprotozoal activity measured as the conc for 95-[…]% inhibition of Trichomonas vaginalis. Format: functional, organism-based.
For experiment [9], the system named is Entamoeba histolytica. The experiment in a line: Antiprotozoal activity measured as the conc for 100% inhibition of Entamoeba histolytica. Format: functional, organism-based. In short, it runs like this: as §2
In experiment [10] the test system is Tritrichomonas suis. Put plainly: Antiprotozoal activity measured as the conc for <[…]% inhibition of Trichomonas foetus. Format: functional, organism-based.
For experiment [11], the system named is Trichomonas vaginalis. The experiment in a line: Antiprotozoal activity measured as the conc for <[…]% inhibition of Trichomonas vaginalis. Format: functional, organism-based.
Experiment [12] deals with Entamoeba histolytica. The experiment in a line: Antiprotozoal activity measured as the conc for <[…]% inhibition of Entamoeba histolytica,. Format: functional, organism-based.
The subject of experiment [13] is Epidermophyton floccosum. Put plainly: Antifungal activity against Epidermophyton floccosum, activity expressed as minimum inhibitory concentration (ug/mL). Format: functional.
For experiment [14], the system named is Candida albicans. The experiment in a line: Antifungal activity against Candida albicans, activity expressed as minimum inhibitory concentration (ug/mL). Format: functional. In short, it runs like this:
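Tube dilution in Sabouraud's dextrose broth (ca. 3 mL/tube) at 37 °C; inoculum from 24-h yeast culture, 1:1000 in saline. Drug dissolved in Me2SO-EtOH (1:9), stock 3.2 mg/mL; twofold serial dilutions 32 to 0.06 µg/mL. Read after 48 h; MIC = lowest concentration with no visible growth.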

In experiment [15] the test system is Entamoeba histolytica. Put plainly: Antiprotozoal activity measured as the conc for >95% inhibition of Entamoeba histolytica,. Format: functional, organism-based. In short, it runs like this:
as §1

Experiment [16] has as its system Entamoeba histolytica. Put plainly: Antiprotozoal activity measured as the conc for 95-[…]% inhibition of Entamoeba histolytica. Format: functional, organism-based.
Experiment [17] relates to Trichophyton benhamiae. The experiment in a line: Antifungal activity against Trichophyton mentagrophytes, activity expressed as minimum inhibitory concentration (ug/mL). Format: functional, Arthroderma benhamiae.
The subject of experiment [18] is Entamoeba histolytica. Put plainly: Antiprotozoal activity measured as the conc for 100% inhibition of Entamoeba histolytica,. Format: functional, organism-based. In short, it runs like this:
as §1

Experiment [19] has as its system Saccharomyces cerevisiae. Put plainly: Antifungal activity against Saccharomyces cerevisiae, activity expressed as minimum inhibitory concentration (ug/mL). Format: functional.
For experiment [20], the system named is Trichophyton benhamiae. The experiment in a line: Antifungal activity against Trichophyton mentagrophytes, activity expressed as minimum inhibitory concentration ([…]). Format: functional, Arthroderma benhamiae.
Experiment [21] deals with Trichophyton benhamiae. The experiment in a line: Antifungal activity against Trichophyton mentagrophytes, activity expressed as inhibitory zone (mm, diameter). Format: functional, Arthroderma benhamiae. In a few lines: (§3)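 Dermatophytes grown in Sabouraud's dextrose broth, 4-5 day cultures seeded 1:100 into agar; disks with 0.05 mg drug (1 mg/mL stock, Me2SO-EtOH 1:9); grown and tested at 28 °C, zone diameter (mm) read after 48 h.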

The subject of experiment [22] is Candida albicans. The experiment in a line: Antifungal activity against Candida albicans, activity expressed as minimum inhibitory concentration ([…]). Format: functional.
The test system of another experiment is Clostridium novyi. The experiment in a line: Antibacterial activity against Clostridium novyi, activity expressed as inhibitory zone (mm, diameter). Format: functional. In short, it runs like this:
(§4)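 Agar diffusion: disks loaded with 0.05 mg drug (stock 1 mg/mL in Me2SO-EtOH 1:9) on brain-heart infusion agar seeded 1:100 with 48-h anaerobe culture grown in thioglycolate broth; incubated anaerobically at 37 °C for 24 h; zone diameter measured in mm.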

In experiment [23] the test system is Saccharomyces cerevisiae. The experiment in a line: Antifungal activity against Saccharomyces cerevisiae, activity expressed as minimum inhibitory concentration ([…]). Format: functional.
A further experiment has as its system Cutibacterium acnes. The experiment in a line: Antibacterial activity against Propionibacterium acnes, activity expressed as inhibitory zone (mm, diameter); QA is questionable activity. Format: functional, organism-based. In short, it runs like this:
as §4

For experiment [24], the system named is Saccharomyces cerevisiae. The experiment in a line: Antifungal activity against Saccharomyces cerevisiae, activity expressed as inhibitory zone (mm, diameter). Format: functional. In short, it runs like this: (§5)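 Yeast grown in Sabouraud's dextrose broth, 24-h culture seeded 1:100 into agar; paper disks carrying 0.05 mg drug (from 1 mg/mL stock in Me2SO-EtOH 1:9); 37 °C, read after 48 h as zone diameter (mm).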

Experiment [25] relates to Epidermophyton floccosum. The experiment in a line: Antifungal activity against Epidermophyton floccosum, activity expressed as inhibitory zone (mm, diameter). Format: functional. In a few lines:
as §3

The test system of the next experiment is Streptococcus pyogenes. The experiment in a line: Antibacterial activity against Streptococcus pyogenes C, activity expressed as inhibitory zone (mm, diameter). Format: functional. In short, it runs like this: as §4
Experiment [26] has as its system Tritrichomonas suis. The experiment in a line: Antiprotozoal activity measured as the conc for < […]% inhibition of Trichomonas foetus. Format: functional, organism-based.
A further experiment has as its system Bacteroides fragilis. The experiment in a line: Antibacterial activity against Bacteroides fragilis, activity expressed as […] inhibitory zone (mm, diameter). Format: functional. In a few lines:
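Agar diffusion vs B. fragilis grown in thioglycolate broth: 0.05 mg drug per paper disk (stock 1 mg/mL, Me2SO-EtOH 1:9), brain-heart infusion agar seeded with 48-h culture at 1:100, anaerobic 37 °C, 24 h; zone diameter in mm.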

The next experiment concerns Actinomyces israelii. Put plainly: Antibacterial activity against Actinomyces israelii, activity expressed as inhibitory zone (mm, diameter). Format: functional. In a few lines: as §4
Experiment [27] relates to Candida albicans. The experiment in a line: Antifungal activity against Candida albicans, activity expressed as […] inhibitory zone (mm, diameter). Format: functional. In a few lines:
as §5

In experiment [28] the test system is Trichomonas vaginalis. Put plainly: Antiprotozoal activity measured as the conc for<[…]% inhibition of Trichomonas vaginalis. Format: functional, organism-based.
For experiment [29], the system named is Epidermophyton floccosum. The experiment in a line: Antifungal activity against Epidermophyton floccosum, activity expressed as minimum inhibitory concentration ([…]). Format: functional.

Converted amounts (≈) assume the structure as drawn.

Turning to `COc1ccc(C[C@H]2NC[C@H](O)[C@H]2OC(C)=O)cc1`, the Concentration with Trichomonas vaginalis [1] came out at 0.5 µg/mL; in the experiment on Trichomonas vaginalis [2], 2 µg/mL; in the experiment on Tritrichomonas suis [3], 0.5 µg/mL; in the experiment with Entamoeba histolytica [4], 1 µg/mL; with Tritrichomonas suis [5] it was 1 µg/mL; in the experiment with Tritrichomonas suis [6], 4 µg/mL. The figures for the Concentration in the experiment on Trichomonas vaginalis [8], in the experiment with Entamoeba histolytica [9] and in the experiment on Tritrichomonas suis [10] were 0.25 µg/mL, 2 µg/mL and 0.25 µg/mL, respectively. Besides, the Inhibitory zone entry in the experiment with Candida albicans [7] was “Questionable activity”.
Regarding `Clc1ccccc1C(c1ccccc1)(c1ccccc1)n1ccnc1` [CLOTRIMAZOLE], the Concentration with Trichomonas vaginalis [2] worked out at 32 µg/mL; with Trichomonas vaginalis [11], 4 µg/mL; with Entamoeba histolytica [12] it was 4 µg/mL; with Entamoeba histolytica [15], 16 µg/mL; with Trichomonas vaginalis [8], 8 µg/mL; in the experiment on Entamoeba histolytica [16], 8 µg/mL. The Concentration with Entamoeba histolytica [18] was 32 µg/mL. The MIC with Epidermophyton floccosum [13] was 0.06 µg/mL (≈ 0.174 µM); in the experiment on Candida albicans [14], 4 µg/mL (≈ 11.6 µM); in the experiment with Trichophyton benhamiae [17] it was 0.06 µg/mL (≈ 0.174 µM); against Saccharomyces cerevisiae [19], 0.06 µg/mL (≈ 0.174 µM).
For the molecule `COc1ccccc1C[C@H]1NC[C@H](O)[C@H]1OC(C)=O`, the MIC against Trichophyton benhamiae [20], in the experiment on Candida albicans [22], with Saccharomyces cerevisiae [23] and in the experiment on Epidermophyton floccosum [29] was above 32 µg/mL throughout. Also, the Inhibitory zone with Trichophyton benhamiae [21] was 0 mm; in the experiment on Clostridium novyi, 13 mm; with Cutibacterium acnes, “Questionable activity”; in the experiment with Saccharomyces cerevisiae [24], 0 mm; in the experiment with Epidermophyton floccosum [25], 0 mm; with Streptococcus pyogenes, 0 mm. Further, the Inhibitory zone in the experiment on Bacteroides fragilis, in the experiment on Actinomyces israelii and in the experiment with Candida albicans [27] was 0 mm throughout. Also, the Concentration with Trichomonas vaginalis [11], in the experiment on Tritrichomonas suis [26] and with Trichomonas vaginalis [28] was 32 µg/mL each time.
